For data set [1], the target named is Tyrosine-protein kinase JAK1 (Homo sapiens) (UniProt P23458). As to the kind of experiment: Inhibition of JAK1 (unknown origin) at 10 uM relative to control.
Data set [2] relates to Brain. As to the kind of experiment: Drug uptake in Mdr1(a/b) knock out and P-gp competent FVB mouse brain at 1 mg/kg, iv at 5 mins. Further details: dose 1 mg/kg, route intravenous. To be noted: in vivo. Format: ADME, organism-based. The gist of the method:
(§1)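 FVB mice, both Mdr1a/b (-/-) and P-gp-competent wild-type, were given a single 1 mg/kg IV dose. Brain and plasma concentrations were measured 5 min after dosing. Brain uptake was expressed as the brain-to-plasma concentration ratio (Kp). In vivo P-gp efflux was assessed by comparing the knockout and wild-type strains.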

Data set [3] deals with Platelet-derived growth factor receptor alpha (Homo sapiens, UniProt P16234). Nature of the data set: Inhibition of PDGFRalpha (unknown origin) by TR-FRET assay in presence of ATP. (In general: Time-resolved FRET reads energy transfer from a long-lived donor to a nearby acceptor.)
Data set [4] concerns the target Macrophage colony-stimulating factor 1 receptor (Homo sapiens, UniProt P07333). As to the kind of experiment: Inhibition of CSF1R (unknown origin) by TR-FRET assay in presence of ATP.
The target in data set [5] is ATP-dependent translocase ABCB1 (Homo sapiens, UniProt P08183). As to the kind of experiment: Inhibition of MDR1 (unknown origin) transfected in MDCK cells. In kind it is cell-based.
The subject of data set [6] is Mus musculus. Nature of the data set: Inhibition of P-gp in Mdr1(a/b) knock out and P-gp competent FVB mouse at 1 mg/kg, iv. Format: functional, organism-based. Further details: dose 1 mg/kg. The gist of the method:
as §1

Data set [7] is described as follows: Ratio of drug level in brain to plasma in Mdr1(a/b) knock out and P-gp competent FVB mouse at 1 mg/kg, iv at 5 mins. The settings on record: read-out: BPR. On the set-up: dose 1 mg/kg, route intravenous. In kind it is ADME, organism-based. Summed up:
as §1

The target of data set [8] is T1, Leucine-rich repeat serine/threonine-protein kinase 2 (Homo sapiens, UniProt Q5S007, G2019S). As to the kind of experiment: Inhibition of GST-tagged LRRK2 G2019S mutant (970 to 2527 amino acid residues) (unknown origin) assessed as inhibition of biotinylated-LRRKtide phosphorylation by HTRF assay in presence of ATP.
T1 sequence (Q5S007 whole entry G2019S, the tested form may be a part): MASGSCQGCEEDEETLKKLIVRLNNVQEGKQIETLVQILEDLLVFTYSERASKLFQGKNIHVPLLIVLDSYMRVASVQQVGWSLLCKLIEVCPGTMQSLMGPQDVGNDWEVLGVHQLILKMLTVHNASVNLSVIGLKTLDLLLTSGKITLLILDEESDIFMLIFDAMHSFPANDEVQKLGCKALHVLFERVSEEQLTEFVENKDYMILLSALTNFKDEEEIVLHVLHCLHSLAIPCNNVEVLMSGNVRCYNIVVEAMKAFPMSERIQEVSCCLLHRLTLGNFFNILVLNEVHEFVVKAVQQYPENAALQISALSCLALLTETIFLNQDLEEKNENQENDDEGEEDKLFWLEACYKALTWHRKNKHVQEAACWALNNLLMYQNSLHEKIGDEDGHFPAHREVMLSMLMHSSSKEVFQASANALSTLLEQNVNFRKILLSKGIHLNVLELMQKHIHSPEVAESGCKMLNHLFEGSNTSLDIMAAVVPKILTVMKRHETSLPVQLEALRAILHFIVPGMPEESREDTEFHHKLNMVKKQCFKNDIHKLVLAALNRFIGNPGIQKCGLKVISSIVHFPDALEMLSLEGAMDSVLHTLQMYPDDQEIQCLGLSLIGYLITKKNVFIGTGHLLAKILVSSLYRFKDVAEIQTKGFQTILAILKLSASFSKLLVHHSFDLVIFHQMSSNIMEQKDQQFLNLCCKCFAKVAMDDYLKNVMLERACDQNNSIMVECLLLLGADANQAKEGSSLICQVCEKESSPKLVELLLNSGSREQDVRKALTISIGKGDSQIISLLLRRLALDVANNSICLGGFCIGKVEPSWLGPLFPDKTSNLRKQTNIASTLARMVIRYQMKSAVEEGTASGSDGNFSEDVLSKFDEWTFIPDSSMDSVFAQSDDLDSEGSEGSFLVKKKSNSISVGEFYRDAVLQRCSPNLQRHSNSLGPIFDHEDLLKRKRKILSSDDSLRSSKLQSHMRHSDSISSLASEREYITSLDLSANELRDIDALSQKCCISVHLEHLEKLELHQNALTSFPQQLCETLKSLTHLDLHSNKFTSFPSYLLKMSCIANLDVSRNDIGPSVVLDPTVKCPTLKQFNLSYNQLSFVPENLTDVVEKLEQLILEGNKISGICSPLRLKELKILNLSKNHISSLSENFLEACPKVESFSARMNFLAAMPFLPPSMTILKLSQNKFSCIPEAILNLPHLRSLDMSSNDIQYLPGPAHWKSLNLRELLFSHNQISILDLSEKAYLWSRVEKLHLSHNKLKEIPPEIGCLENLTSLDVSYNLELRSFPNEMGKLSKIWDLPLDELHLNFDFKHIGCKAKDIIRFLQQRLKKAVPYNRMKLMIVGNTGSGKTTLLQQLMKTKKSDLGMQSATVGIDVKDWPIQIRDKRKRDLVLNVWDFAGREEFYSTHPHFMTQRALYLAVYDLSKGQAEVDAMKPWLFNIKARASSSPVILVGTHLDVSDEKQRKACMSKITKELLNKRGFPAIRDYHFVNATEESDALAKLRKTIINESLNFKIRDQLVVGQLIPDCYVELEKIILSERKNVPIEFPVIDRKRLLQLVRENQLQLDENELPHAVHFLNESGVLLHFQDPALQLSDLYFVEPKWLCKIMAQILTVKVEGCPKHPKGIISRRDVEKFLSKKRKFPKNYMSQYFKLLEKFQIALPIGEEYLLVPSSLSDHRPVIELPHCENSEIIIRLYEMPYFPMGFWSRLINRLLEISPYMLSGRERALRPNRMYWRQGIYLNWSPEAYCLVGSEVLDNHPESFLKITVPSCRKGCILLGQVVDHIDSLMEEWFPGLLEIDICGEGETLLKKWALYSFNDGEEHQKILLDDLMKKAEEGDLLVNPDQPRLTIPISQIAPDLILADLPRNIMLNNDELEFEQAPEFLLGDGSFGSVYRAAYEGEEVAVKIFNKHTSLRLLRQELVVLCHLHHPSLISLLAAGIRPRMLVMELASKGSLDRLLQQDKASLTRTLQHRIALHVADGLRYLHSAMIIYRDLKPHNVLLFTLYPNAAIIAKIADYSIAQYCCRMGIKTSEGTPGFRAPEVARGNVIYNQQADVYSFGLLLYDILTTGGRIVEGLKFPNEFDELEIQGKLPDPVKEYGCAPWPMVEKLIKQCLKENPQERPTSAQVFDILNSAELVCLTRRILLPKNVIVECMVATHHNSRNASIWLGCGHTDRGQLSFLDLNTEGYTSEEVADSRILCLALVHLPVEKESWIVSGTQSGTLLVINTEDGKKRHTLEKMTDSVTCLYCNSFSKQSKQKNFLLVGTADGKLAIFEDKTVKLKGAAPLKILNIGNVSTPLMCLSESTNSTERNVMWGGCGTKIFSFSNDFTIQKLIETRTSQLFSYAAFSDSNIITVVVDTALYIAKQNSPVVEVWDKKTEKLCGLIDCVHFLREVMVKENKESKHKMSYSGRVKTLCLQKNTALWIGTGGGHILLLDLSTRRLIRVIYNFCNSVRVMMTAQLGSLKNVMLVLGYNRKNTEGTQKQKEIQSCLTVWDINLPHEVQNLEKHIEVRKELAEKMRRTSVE
Data set [9] addresses T1, Leucine-rich repeat serine/threonine-protein kinase 2. As to the kind of experiment: Inhibition of LRRK2 G2019S mutant (unknown origin) transfected in HEK293 cells assessed as inhibition of S935 phosphorylation. Format: cell-based.
For data set [10], the target named is Leucine-rich repeat serine/threonine-protein kinase 2 (Homo sapiens, UniProt Q5S007). As to the kind of experiment: Inhibition of wild type GST-tagged LRRK2 (970 to 2527 amino acid residues) (unknown origin) assessed as inhibition of biotinylated-LRRKtide phosphorylation by HTRF assay in presence of ATP.
Chain of Leucine-rich repeat serine/threonine-protein kinase 2 (Homo sapiens, UniProt Q5S007) (Q5S007 whole entry, the tested form may be a part): as the sequence (Q5S007 whole entry G2019S, the tested form may be a part) above, with S2019G counted along it

The structures appear in SMILES notation. pEC50, pIC50: −log10 of the molar value. Calls of active or inactive are those of the source. The calls are words filed in the database; no cut-off is given here.

Chain of Tyrosine-protein kinase JAK1 (Homo sapiens) (P23458 whole entry): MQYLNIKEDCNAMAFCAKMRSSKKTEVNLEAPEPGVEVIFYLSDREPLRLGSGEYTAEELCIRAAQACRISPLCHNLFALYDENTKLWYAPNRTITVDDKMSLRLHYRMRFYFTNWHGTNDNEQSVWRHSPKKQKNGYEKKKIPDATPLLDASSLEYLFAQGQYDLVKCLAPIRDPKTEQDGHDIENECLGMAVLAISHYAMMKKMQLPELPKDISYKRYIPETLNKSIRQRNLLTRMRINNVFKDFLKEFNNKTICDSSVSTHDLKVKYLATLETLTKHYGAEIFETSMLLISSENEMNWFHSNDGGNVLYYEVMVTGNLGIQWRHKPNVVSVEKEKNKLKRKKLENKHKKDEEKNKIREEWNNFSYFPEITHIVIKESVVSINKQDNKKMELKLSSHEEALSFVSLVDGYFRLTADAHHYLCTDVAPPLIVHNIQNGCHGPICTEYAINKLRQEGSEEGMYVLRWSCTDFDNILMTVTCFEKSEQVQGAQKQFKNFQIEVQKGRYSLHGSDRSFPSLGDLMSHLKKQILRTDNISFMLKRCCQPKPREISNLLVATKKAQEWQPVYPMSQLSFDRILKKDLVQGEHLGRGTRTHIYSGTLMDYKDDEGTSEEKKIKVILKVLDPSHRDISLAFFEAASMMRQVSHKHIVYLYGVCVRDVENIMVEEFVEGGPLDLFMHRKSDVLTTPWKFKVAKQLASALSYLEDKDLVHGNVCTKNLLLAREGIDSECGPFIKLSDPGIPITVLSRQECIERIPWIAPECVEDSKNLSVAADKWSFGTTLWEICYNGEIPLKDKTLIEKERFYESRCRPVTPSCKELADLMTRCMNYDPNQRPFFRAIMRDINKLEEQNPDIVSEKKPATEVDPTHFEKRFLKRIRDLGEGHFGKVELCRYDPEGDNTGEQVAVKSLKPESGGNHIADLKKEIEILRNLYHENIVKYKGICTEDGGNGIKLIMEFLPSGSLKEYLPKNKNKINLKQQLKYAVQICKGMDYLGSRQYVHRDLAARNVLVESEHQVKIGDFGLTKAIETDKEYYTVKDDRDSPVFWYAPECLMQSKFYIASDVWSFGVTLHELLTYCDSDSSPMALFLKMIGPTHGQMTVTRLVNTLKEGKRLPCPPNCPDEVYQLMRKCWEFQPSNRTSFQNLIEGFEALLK
Chain of Macrophage colony-stimulating factor 1 receptor (P07333 whole entry): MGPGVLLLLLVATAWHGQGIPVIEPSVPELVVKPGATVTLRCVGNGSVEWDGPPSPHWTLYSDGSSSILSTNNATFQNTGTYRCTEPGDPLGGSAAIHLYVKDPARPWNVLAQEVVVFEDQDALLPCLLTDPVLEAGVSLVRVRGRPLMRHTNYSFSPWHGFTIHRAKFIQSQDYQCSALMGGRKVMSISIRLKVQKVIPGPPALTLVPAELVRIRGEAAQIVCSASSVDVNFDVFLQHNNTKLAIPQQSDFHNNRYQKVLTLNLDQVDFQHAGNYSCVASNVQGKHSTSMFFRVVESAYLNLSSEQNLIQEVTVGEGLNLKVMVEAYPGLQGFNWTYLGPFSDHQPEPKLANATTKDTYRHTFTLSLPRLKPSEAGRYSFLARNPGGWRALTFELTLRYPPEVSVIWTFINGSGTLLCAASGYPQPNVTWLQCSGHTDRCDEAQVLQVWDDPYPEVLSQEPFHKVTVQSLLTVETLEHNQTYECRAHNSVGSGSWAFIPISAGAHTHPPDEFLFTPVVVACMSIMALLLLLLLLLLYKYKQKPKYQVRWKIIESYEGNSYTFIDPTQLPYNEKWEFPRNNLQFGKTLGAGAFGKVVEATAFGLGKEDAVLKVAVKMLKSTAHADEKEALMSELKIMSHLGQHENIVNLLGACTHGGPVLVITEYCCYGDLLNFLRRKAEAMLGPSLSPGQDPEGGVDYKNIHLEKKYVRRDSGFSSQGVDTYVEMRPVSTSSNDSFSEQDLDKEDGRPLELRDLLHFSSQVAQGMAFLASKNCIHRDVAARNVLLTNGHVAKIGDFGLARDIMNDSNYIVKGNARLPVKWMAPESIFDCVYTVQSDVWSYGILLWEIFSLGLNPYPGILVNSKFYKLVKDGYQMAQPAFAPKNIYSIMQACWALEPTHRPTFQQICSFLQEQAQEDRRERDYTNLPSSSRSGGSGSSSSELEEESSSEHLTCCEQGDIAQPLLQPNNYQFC

Take `CS(=O)(=O)c1ccc(-c2ccc3c(NC4CCC4)c(C(N)=O)nnc3c2)cc1`: in [1], the inhibition – broadly, how much of the control response was suppressed – was 55%. In addition, the Drug uptake result in data set [2] is “Active”. Further, the figures for the pIC50 in data set [3], in data set [4] and in [8] were 6.90, above 7.40 and 7.72, respectively. For the same compound, in [5], the “inhibition (INH)” value is reported as “Active”. In addition, in [6], the inhibition result is “Active”. The Kp at 5 min in data set [7] worked out at 0.76.

As for `C[C@@H](Nc1c(C(N)=O)nnc2cc(-c3ccc(S(C)(=O)=O)cc3)ccc12)C1CC1`, in [1], the inhibition came to 74%. Besides, the pIC50 (commonly the negative decadic logarithm of the IC50, by convention in mol/L) was 7.66 in data set [3], 7.77 in data set [4], 8.15 in data set [8] and 9.00 in data set [10]. Moreover, the pEC50 – broadly, −log10 of the EC50, conventionally taken in molar units – in data set [9] was 7.15.

As to `CC(C)Nc1c(C(N)=O)nnc2cc(N3CCOCC3)ccc12`, the inhibition in data set [1] is 72%. The Drug uptake entry in [2] is reported as “Active”. Besides, the pIC50 in data set [3] is 7.66; in data set [4], 7.27; in data set [8] it was 7.92; in data set [10], 8.05. Also, the “inhibition (INH)” value in [5] was “Active”. In addition, in data set [6], the inhibition result was “Active”. In addition, the Kp at 5 min in data set [7] amounted to 11.4.

Compound `CC(C)Nc1c(C(N)=O)nnc2ccc(-c3cn[nH]c3)cc12` came in with an inhibition in data set [1] of 90%. Besides, the pEC50 in data set [9] is 6.96. For the same compound, the results for the pIC50 in data set [8] and in [10] were 8.30 and 9.00, respectively.

As for `CC(C)Nc1c(C(N)=O)cnc2cc(-c3ccc(S(C)(=O)=O)cc3)ccc12`, the inhibition in [1] is 77%. Besides, the pIC50 in data set [10] is 7.46.

Turning to `CC(C)Nc1c(C(N)=O)nnc2cc(-c3ccncc3)ccc12`, in data set [1], the inhibition was 96%.

The compound `CC(C)Nc1c(C(N)=O)nnc2ccc(-c3ccncc3)cc12` returned an inhibition in data set [1] of 33%. The pIC50 in data set [8] is 7.18.
